# Measurements: ChEMBL document CHEMBL2413051, “Antibacterial activity of quinoxalines, quinazolines, and 1,5-naphthyridines” (2013)
# Active and inactive are the calls of the source. The rule behind the calls is not given here.
# Columns and labels:
# Staphylococcus aureus [1] = test: Ratio of MBC to MIC for methicillin-sensitive Staphylococcus aureus 8325-4; assay type: functional
# Staphylococcus aureus [2] = test: Bactericidal activity against methicillin-sensitive Staphylococcus aureus 8325-4; assay type: functional
# Procedure, shortened: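 MBC against MSSA strain 8325-4, determined per a previously described method; paired MIC by CLSI broth microdilution, MIC being lowest concentration giving ≥90% growth inhibition.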
# [3] = molecular target: T1, Cell division protein FtsZ (Staphylococcus aureus) (UniProt P0A031); test: Stimulation of purified Staphylococcus aureus FtsZ polymerization at 40 ug/ml by microtiter plate based light-scattering assay
# T1 sequence (whole entry): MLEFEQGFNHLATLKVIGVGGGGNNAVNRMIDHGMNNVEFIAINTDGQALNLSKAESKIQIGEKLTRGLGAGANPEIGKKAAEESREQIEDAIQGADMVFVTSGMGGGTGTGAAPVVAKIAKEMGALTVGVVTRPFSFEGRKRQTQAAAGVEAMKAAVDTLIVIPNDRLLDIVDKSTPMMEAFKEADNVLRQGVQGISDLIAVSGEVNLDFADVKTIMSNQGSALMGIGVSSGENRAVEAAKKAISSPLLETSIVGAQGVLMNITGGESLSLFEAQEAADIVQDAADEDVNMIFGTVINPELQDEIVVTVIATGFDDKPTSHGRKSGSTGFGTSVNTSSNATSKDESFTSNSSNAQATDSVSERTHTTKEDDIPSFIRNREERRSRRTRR
# Staphylococcus aureus [4] = test: Bactericidal activity against methicillin-resistant Staphylococcus aureus ATCC 33591; assay type: functional
# Enterococcus faecalis [5] = test: Ratio of MBC to MIC for vancomycin-resistant Enterococcus faecalis ATCC 51575; assay type: functional
# Procedure, shortened: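 Ratio of MBC to MIC, both in µg/mL. MIC was found by CLSI broth microdilution as the lowest concentration giving ≥90% growth inhibition. MBC was found by a previously described method. Per CLSI, a ratio of 1–2 is read as bactericidal and ≥8 as bacteriostatic.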
# Enterococcus faecalis [6] = test: Bactericidal activity against vancomycin-resistant Enterococcus faecalis ATCC 51575; assay type: functional
# Staphylococcus aureus [7] = test: microbe, parasite or virus in culture; assay type: functional; details: ATCC 33591
# [8] = molecular target: T1, Cell division protein FtsZ (Staphylococcus aureus); test: Stimulation of purified Staphylococcus aureus FtsZ polymerization at 40 ug/ml by microtiter plate based light-scattering assay in presence of 10 mM depolymerizing agent GDP
# Enterococcus faecalis [9] = test: microbe, parasite or virus in culture; assay type: functional; details: ATCC 51575
# Enterococcus faecalis [10] = test: microbe, parasite or virus in culture; assay type: functional; details: ATCC 19433
# Staphylococcus aureus [11] = test: microbe, parasite or virus in culture; assay type: functional; details: 8325-4
SMILES,Ratio (Staphylococcus aureus [1]),MBC (Staphylococcus aureus [2]) [µg/mL],Activity [3],MBC (Staphylococcus aureus [4]) [µg/mL],Ratio (Enterococcus faecalis [5]),MBC (Enterococcus faecalis [6]) [µg/mL],MIC (Staphylococcus aureus [7]) [µg/mL],Activity [8],MIC (Enterococcus faecalis [9]) [µg/mL],MIC (Enterococcus faecalis [10]) [µg/mL],MIC (Staphylococcus aureus [11]) [µg/mL]
C[n+]1cc(-c2cccc(C(C)(C)C)c2)nc2ccccc21.[I-],8,16,inactive,16,4,64,2,Active,16,8,2
Fc1cccc(-c2cnc3ccccc3n2)c1,,,,,,,> 64,Active,> 64,> 64,> 64
COC(=O)c1cc(-c2ccc(C(C)(C)C)cc2)cc(-c2c[n+](C)c3ccccc3n2)c1.[I-],,,,,,,1,Active,4,4,1
CC(C)(C)c1ccc(-c2cc(C(N)=O)cc(-c3cnc4ccccc4n3)c2)cc1,,,,,,,> 64,Active,> 64,> 64,> 64
COC(=O)c1cc(-c2ccc(C(C)(C)C)cc2)cc(-c2cnc3ccccc3n2)c1,,,,,,,> 64,Active,> 64,> 64,> 64
CC(C)(C)c1ccc(-c2cccc3c(CNC(=N)N)ncnc23)cc1,,,,,,,64,Active,> 64,> 64,16
CCC[C@@H]1C[C@@H](C(=O)N[C@@H]([C@H]2O[C@H](SC)[C@H](O)[C@@H](O)[C@H]2O)[C@H](C)Cl)N(C)C1 [CLINDAMYCIN],,,,,,,> 64,,> 64,2,0.03
CN[C@H](CC(C)C)C(=O)N[C@H]1C(=O)N[C@@H](CC(N)=O)C(=O)N[C@H]2C(=O)N[C@H]3C(=O)N[C@H](C(=O)N[C@H](C(=O)O)c4cc(O)cc(O)c4-c4cc3ccc4O)[C@H](O)c3ccc(c(Cl)c3)Oc3cc2cc(c3O[C@@H]2O[C@H](CO)[C@@H](O)[C@H](O)[C@H]2O[C@H]2C[C@](C)(N)[C@H](O)[C@H](C)O2)Oc2ccc(cc2Cl)[C@H]1O [VANCOMYCIN],,1,,4,,,,,> 64,1,
C[n+]1cc(-c2cc(C(N)=O)cc(-c3ccc(C(C)(C)C)cc3)c2)nc2ccccc21.[I-],,,,,,,2,Active,4,4,2
C[n+]1cc(-c2ccc(C(C)(C)C)cc2)nc2ccccc21.[I-],16,8,,16,4,64,1,Active,16,16,0.5
c1ccc2nccnc2c1 [QUINOXALINE],,,,,,,> 64,Active,> 64,> 64,> 64
CC(C)(C)c1ccc(-c2ccnc3c(CN)ccnc23)cc1,,,,,,,> 64,Active,> 64,> 64,> 64
CC(C)(C)c1cccc(-c2cnc3ccccc3n2)c1,,,,,,,> 64,Active,> 64,> 64,> 64
CC(=N)NCc1cccc2c(-c3ccc(C(C)(C)C)cc3)ncnc12,,,,,,,64,Active,64,64,32
C[n+]1cc(-c2cccc(-c3ccccc3)c2)nc2ccccc21.[I-],8,4,inactive,4,8,64,0.5,Active,8,8,0.5
CC(C)(C)c1ccc(-c2ncnc3c(CN)cccc23)cc1,,,,,,,64,Active,64,64,32
CN(C)[C@@H]1C(O)=C(C(N)=O)C(=O)[C@@]2(O)C(O)=C3C(=O)c4c(O)cccc4[C@@](C)(O)[C@H]3C[C@@H]12 [TETRACYCLINE],,,,,,,64,,> 64,0.5,0.06
C[n+]1cc(-c2ccccc2)nc2ccccc21.[I-],,,,,,,8,Active,> 64,32,4
c1ccc(-c2cnc3ccccc3n2)cc1,,,,,,,> 64,Active,> 64,> 64,> 64
CC(C)(C)c1ccc(-c2cc(C(=O)NCCN)cc(-c3cnc4ccccc4n3)c2)cc1,,,,,,,4,Active,8,8,4
C[n+]1cc(-c2cccc(F)c2)nc2ccccc21.[I-],,,,,,,4,Active,32,32,2
C[n+]1cc(-c2cc(C(=O)NCCO)cc(-c3ccc(C(C)(C)C)cc3)c2)nc2ccccc21.[I-],,,,,,,4,Active,8,8,4
CC[C@H]1OC(=O)[C@H](C)[C@@H](O[C@H]2C[C@@](C)(OC)[C@@H](O)[C@H](C)O2)[C@H](C)[C@@H](O[C@@H]2O[C@H](C)C[C@H](N(C)C)[C@H]2O)[C@](C)(O)C[C@@H](C)C(=O)[C@H](C)[C@@H](O)[C@]1(C)O [ERYTHROMYCIN],,32,,,,,> 64,,> 64,1,0.13
c1ccc(-c2cccc(-c3cnc4ccccc4n3)c2)cc1,,,,,,,> 64,Active,> 64,> 64,> 64
CC(C)(C)c1ccc(-c2cc(C(=O)NCCO)cc(-c3cnc4ccccc4n3)c2)cc1,,,,,,,> 64,Active,> 64,> 64,> 64
Cc1onc(-c2ccccc2)c1C(=O)N[C@@H]1C(=O)N2[C@@H]1SC(C)(C)[C@@H]2C(=O)O [OXACILLIN],,,,,,,> 64,,> 64,8,0.06
C[n+]1ccnc2ccccc21.[I-],,,,,,,> 64,Active,> 64,> 64,32
CC(C)(C)c1ccc(-c2cnc3ccccc3n2)cc1,,,,,,,> 64,Active,> 64,> 64,> 64
